In ChEMBL document CHEMBL4229410, “Facile construction of fused benzimidazole-isoquinolinones that induce cell-cycle arrest and apoptosis in colorectal cancer cells” (Bioorg Med Chem, 2018):

Assays:
[1] = target: Fibroblast growth factor receptor 3 (Homo sapiens, UniProt P22607); test: Inhibition of partial length human FGFR3 (R442 to S771 residues) expressed in bacterial expression system assessed as residual activity at 5 uM by KINOMEscan assay relative to control
[2] = tested on: Tyrosine-protein kinase ABL1 (Homo sapiens), P00519 [E255K]; test: Inhibition of human phosphorylated ABL1 E255K mutant (S229 to K512 residues) expressed in mammalian expression system assessed as residual activity at 5 uM by KINOMEscan assay relative to control
[3] = target: Dual specificity mitogen-activated protein kinase kinase 2 (Homo sapiens, UniProt P36507); test: Binding affinity to full length human MEK2 (M1 to V400 residues) expressed in mammalian expression system by KINOMEscan assay
[4] = target: Serine/threonine-protein kinase 32C (Homo sapiens, UniProt Q86UX6); test: Inhibition of human YANK3 (M68 to G486 residues) expressed in bacterial expression system assessed as residual activity at 5 uM by KINOMEscan assay relative to control
HT-29 [5] = test: Induction of apoptosis in human HT-29 cells assessed as necrotic cells at 25 uM after 48 hrs by Annexin-V-FITC/propidium iodide staining based flow cytometry (reference value: 1.6%); type: functional
SW-620 [6] = test: Upregulation of p21 expression in human SW620 cells after 48 hrs by Western blot analysis; type: functional, cell-based
[7] = target: RAC-alpha serine/threonine-protein kinase (Homo sapiens, UniProt P31749); test: Binding affinity to human AKT1 expressed in bacterial expression system by KINOMEscan assay
[8] = target: ALK tyrosine kinase receptor (Homo sapiens, UniProt Q9UM73); test: Inhibition of human ALK (I1088 to E1409 residues) expressed in mammalian expression system assessed as residual activity at 5 uM by KINOMEscan assay relative to control
[9] = target: Receptor-type tyrosine-protein kinase FLT3 (Homo sapiens, UniProt P36888); test: Binding affinity to human FLT3 (V592 to Y969 residues) expressed in bacterial expression system by KINOMEscan assay
[10] = target: Inhibitor of nuclear factor kappa-B kinase subunit alpha (Homo sapiens) (UniProt O15111); test: Inhibition of full length human IKKalpha (M1 to E745 residues) expressed in mammalian expression system assessed as residual activity at 5 uM by KINOMEscan assay relative to control
[11] = target: MAP kinase-interacting serine/threonine-protein kinase 1 (Homo sapiens, UniProt Q9BUB5); test: Binding affinity to full length human MKNK1 (M1 to L424 residues) expressed in mammalian expression system by KINOMEscan assay
[12] = target: Tyrosine-protein kinase ABL1 (Homo sapiens, UniProt P00519); test: Inhibition of human non-phosphorylated ABL1 (S229 to K512 residues) expressed in mammalian expression system assessed as residual activity at 5 uM by KINOMEscan assay relative to control
[13] = target: Mast/stem cell growth factor receptor Kit (Homo sapiens, UniProt P10721, T670I/V559D); test: Binding affinity to human KIT (I571 to D952 residues) V559D/T670I double mutant expressed in bacterial expression system by KINOMEscan assay
[14] = target: Receptor tyrosine-protein kinase erbB-2 (Homo sapiens, UniProt P04626); test: Inhibition of human ERBB2 (K646 to V1225 residues) expressed in mammalian expression system assessed as residual activity at 5 uM by KINOMEscan assay relative to control
SW-620 [15] = test: Induction of apoptosis in human SW620 cells assessed as increase in PARP activation after 48 hrs by Western blot analysis; type: functional, cell-based
[16] = target: Serine/threonine-protein kinase PLK3 (Homo sapiens, UniProt Q9H4B4); test: Inhibition of partial length human PLK3 (A42 to L334 residues) expressed in mammalian expression system assessed as residual activity at 5 uM by KINOMEscan assay relative to control
[17] = target: Serine/threonine-protein kinase STK11 (Homo sapiens, UniProt Q15831); test: Binding affinity to full length human LKB1 (M1 to Q433 residues) expressed in bacterial expression system by KINOMEscan assay
HT-29 [18] = test: Induction of apoptosis in human HT-29 cells assessed as late apoptotic cells at 50 uM after 48 hrs by Annexin-V-FITC/propidium iodide staining based flow cytometry (reference value: 4.1%); type: functional
[19] = target: Ribosomal protein S6 kinase alpha-3 (Homo sapiens, UniProt P51812); test: Inhibition of human N-terminal RSK2 kinase domain 1 (M1 to D394 residues) expressed in mammalian expression system assessed as residual activity at 5 uM by KINOMEscan assay relative to control
[20] = target: Tyrosine-protein kinase BTK (Homo sapiens, UniProt Q06187); test: Inhibition of full length human BTK (M1 to S659 residues) expressed in mammalian expression system assessed as residual activity at 5 uM by KINOMEscan assay relative to control
[21] = target: NUAK family SNF1-like kinase 2 (Homo sapiens, UniProt Q9H093); test: Binding affinity to human SNARK (P22 to A333 residues) expressed in mammalian expression system by KINOMEscan assay
[22] = target: Serine/threonine-protein kinase DCLK1 (Homo sapiens, UniProt O15075); test: Binding affinity to partial length human DCAMKL1 (L270 to A662 residues) expressed in mammalian expression system by KINOMEscan assay
[23] = target: Rho-associated protein kinase 2 (Homo sapiens, UniProt O75116); test: Binding affinity to human ROCK2 (M1 to T431 residues) expressed in mammalian expression system by KINOMEscan assay
[24] = target: Tyrosine-protein kinase ABL1 (Homo sapiens, UniProt P00519, T315I); test: Binding affinity to human phosphorylated ABL1 T315I mutant (S229 to K512 residues) expressed in mammalian expression system by KINOMEscan assay
SW-620 [25] = test: Induction of apoptosis in human SW620 cells assessed as necrotic cells at 75 uM after 48 hrs by Annexin-V-FITC/propidium iodide staining based flow cytometry (reference value: 0.9%); type: functional
[26] = target: Serine/threonine-protein kinase Chk1 (Homo sapiens) (UniProt O14757); test: Inhibition of human CHEK1 (M1 to G289 residues) expressed in bacterial expression system assessed as residual activity at 5 uM by KINOMEscan assay relative to control
HT-29 [27] = test: Induction of apoptosis in human HT-29 cells assessed as increase in PARP activation after 48 hrs by Western blot analysis; type: functional, cell-based
Method in brief: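 HT29 or SW620 cells were treated at 0, 25, 50 and 75 μM for 48 h and lysed in RIPA with protease and phosphatase inhibitors. Protein was quantified by BCA. 50 μg lysate was run on 8–15% SDS-PAGE and transferred to PVDF. Blocking was 5% BSA/TBST for 2 h; primary antibodies were applied overnight at 4 °C, then HRP secondary 1 h at room temperature.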

[28] = target: Proto-oncogene tyrosine-protein kinase Src (Homo sapiens, UniProt P12931); test: Binding affinity to human SRC (L240 to L536 residues) expressed in bacterial expression system by KINOMEscan assay

Chain of Serine/threonine-protein kinase Chk1 (Homo sapiens) (O14757 whole entry, the tested form may be a part): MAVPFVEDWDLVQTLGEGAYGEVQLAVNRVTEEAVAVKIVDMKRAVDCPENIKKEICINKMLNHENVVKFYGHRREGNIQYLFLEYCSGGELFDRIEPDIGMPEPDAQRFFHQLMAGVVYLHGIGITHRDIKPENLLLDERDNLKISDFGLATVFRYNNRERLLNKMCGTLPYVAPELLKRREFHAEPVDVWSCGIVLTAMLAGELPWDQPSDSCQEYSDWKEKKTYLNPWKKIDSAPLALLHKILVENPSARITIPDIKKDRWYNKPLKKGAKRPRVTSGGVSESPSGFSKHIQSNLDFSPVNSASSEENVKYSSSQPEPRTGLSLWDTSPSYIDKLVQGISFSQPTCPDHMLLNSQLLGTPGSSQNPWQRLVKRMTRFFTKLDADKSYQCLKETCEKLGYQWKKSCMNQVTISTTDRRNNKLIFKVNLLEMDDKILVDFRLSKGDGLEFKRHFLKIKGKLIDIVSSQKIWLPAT
Chain of MAP kinase-interacting serine/threonine-protein kinase 1 (Q9BUB5 whole entry, the tested form may be a part): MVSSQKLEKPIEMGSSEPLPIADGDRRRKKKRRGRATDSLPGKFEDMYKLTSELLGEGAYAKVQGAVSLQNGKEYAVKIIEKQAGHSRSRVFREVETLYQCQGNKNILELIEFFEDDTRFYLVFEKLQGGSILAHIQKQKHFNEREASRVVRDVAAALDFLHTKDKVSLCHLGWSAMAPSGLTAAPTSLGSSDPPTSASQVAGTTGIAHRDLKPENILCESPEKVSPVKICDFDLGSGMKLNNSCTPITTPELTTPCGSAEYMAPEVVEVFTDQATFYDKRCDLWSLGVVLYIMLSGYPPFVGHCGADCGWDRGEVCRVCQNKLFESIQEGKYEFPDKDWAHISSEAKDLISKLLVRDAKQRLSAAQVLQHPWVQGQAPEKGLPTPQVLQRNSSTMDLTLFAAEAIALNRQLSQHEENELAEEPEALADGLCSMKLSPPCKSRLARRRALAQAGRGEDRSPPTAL
Chain of Receptor-type tyrosine-protein kinase FLT3 (P36888 whole entry, the tested form may be a part): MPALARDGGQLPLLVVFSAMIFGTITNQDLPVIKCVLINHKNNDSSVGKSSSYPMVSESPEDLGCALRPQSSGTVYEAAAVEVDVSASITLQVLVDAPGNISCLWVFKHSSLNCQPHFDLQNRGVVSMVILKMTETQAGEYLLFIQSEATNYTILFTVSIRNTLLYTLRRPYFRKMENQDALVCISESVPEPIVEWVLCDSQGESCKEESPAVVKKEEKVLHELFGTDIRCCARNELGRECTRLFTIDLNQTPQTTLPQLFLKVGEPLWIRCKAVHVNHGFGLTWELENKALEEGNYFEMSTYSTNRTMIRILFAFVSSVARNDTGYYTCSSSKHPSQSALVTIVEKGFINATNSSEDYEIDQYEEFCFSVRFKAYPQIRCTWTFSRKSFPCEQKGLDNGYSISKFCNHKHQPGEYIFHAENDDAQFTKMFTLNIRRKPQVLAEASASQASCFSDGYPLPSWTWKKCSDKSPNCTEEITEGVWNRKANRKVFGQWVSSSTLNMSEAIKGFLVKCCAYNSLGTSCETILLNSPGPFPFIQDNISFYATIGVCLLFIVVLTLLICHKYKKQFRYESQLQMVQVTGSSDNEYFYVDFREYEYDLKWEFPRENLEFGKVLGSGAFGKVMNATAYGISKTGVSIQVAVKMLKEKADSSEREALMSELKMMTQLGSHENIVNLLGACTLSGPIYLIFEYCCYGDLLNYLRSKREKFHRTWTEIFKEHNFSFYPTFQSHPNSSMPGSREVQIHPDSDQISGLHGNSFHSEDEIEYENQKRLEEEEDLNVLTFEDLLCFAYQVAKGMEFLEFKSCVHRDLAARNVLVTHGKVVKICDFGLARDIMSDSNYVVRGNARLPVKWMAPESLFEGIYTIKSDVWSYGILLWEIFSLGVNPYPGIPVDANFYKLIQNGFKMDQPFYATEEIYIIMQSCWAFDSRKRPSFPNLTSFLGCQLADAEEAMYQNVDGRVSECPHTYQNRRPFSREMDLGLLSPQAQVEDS
Chain of NUAK family SNF1-like kinase 2 (Q9H093 whole entry, the tested form may be a part): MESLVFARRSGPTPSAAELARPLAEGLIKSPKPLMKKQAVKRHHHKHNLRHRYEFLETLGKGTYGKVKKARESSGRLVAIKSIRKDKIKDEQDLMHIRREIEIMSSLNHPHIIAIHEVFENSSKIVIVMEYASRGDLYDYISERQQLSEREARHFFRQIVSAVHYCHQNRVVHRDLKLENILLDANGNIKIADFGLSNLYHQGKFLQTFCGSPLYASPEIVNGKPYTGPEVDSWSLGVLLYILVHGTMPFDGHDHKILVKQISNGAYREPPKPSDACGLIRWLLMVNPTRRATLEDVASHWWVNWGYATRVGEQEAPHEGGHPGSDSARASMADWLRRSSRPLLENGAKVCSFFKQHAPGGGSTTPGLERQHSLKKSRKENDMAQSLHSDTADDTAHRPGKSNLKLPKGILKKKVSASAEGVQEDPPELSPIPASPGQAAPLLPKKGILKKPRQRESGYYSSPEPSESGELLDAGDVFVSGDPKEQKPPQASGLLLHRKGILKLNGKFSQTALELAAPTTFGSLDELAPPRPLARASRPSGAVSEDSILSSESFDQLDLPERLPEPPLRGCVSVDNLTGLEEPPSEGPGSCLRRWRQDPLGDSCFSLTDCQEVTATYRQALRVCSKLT
Chain of Dual specificity mitogen-activated protein kinase kinase 2 (P36507 whole entry, the tested form may be a part): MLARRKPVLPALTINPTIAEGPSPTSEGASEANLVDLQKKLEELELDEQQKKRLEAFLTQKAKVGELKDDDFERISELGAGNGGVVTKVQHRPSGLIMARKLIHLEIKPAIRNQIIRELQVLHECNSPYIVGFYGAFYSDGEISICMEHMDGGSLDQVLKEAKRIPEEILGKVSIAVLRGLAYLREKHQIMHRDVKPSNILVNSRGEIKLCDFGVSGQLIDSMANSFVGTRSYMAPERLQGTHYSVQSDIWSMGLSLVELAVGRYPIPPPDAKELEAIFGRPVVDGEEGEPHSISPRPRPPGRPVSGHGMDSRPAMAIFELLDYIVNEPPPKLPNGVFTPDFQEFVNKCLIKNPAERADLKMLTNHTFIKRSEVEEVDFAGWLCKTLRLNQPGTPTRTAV
Chain of Serine/threonine-protein kinase PLK3 (Q9H4B4 whole entry, looked up, the tested form may be a part): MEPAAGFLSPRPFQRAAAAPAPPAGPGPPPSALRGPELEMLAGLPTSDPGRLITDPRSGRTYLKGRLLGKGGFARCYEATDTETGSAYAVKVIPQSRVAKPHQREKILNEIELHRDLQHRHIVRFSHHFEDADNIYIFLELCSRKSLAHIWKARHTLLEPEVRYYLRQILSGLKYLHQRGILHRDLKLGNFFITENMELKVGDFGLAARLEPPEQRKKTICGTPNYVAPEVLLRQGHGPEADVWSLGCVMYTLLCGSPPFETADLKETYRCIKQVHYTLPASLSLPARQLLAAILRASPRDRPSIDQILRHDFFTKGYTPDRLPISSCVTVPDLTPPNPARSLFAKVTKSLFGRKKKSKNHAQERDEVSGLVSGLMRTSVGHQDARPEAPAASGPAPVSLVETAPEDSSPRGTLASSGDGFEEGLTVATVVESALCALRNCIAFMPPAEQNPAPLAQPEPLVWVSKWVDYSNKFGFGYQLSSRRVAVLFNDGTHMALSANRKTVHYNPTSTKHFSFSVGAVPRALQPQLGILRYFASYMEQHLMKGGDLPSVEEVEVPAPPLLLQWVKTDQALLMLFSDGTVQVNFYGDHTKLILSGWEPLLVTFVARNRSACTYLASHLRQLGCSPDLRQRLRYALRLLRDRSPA
Chain of Fibroblast growth factor receptor 3 (P22607 23-806 limits assumed): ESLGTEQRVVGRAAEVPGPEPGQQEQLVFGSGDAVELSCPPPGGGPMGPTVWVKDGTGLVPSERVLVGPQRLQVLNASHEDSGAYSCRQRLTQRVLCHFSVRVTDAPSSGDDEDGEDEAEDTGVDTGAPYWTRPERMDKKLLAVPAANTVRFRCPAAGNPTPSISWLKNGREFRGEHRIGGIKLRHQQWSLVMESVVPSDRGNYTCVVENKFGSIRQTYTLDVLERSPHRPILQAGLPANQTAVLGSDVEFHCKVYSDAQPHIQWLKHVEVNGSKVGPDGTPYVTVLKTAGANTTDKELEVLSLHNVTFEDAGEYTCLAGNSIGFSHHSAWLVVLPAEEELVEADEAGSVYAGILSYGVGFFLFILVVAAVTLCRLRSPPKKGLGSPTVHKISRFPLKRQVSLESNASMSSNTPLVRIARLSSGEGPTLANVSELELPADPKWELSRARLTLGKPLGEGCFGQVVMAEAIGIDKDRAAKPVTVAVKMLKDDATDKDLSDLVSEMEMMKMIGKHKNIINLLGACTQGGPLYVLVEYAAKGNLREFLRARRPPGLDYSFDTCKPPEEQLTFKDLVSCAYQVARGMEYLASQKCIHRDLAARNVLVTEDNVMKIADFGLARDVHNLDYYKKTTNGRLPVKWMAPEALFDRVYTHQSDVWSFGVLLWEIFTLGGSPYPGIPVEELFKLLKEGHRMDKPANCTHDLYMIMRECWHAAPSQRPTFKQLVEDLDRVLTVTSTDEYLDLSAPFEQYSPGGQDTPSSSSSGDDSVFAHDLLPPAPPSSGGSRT
Chain of RAC-alpha serine/threonine-protein kinase (P31749 whole entry, the tested form may be a part): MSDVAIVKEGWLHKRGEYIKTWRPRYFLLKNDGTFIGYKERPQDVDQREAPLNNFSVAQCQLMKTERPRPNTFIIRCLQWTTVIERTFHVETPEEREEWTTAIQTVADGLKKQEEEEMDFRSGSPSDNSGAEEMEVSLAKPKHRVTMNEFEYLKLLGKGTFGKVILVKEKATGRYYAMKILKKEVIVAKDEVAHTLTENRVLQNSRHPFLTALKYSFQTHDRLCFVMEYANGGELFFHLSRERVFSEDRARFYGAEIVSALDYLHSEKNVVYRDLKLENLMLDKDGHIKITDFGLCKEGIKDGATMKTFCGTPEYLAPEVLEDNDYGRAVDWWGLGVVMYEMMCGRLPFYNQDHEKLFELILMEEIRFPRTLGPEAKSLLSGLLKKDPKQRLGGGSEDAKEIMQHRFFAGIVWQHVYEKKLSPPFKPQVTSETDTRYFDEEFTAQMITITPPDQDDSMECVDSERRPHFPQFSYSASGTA

Compound `CC(C)CN(C(=O)c1cccnc1)c1c2ccccc2c(=O)n2c1[nH]c1ccccc12` has an Activity [1] of 80%, an Activity [2] of 69% and a Kd [3] of no less than 5 µM. For the same compound, the Activity [4] was 99%, the Activity (HT-29 [5]) was 2.7% and the Activity (SW-620 [6]) was “Dose-dependent effect”. It also gave a Kd [7] of no less than 5 µM, an Activity [8] of 65% and a Kd [9] of no less than 5 µM. For the same compound, the Activity [10] was 100%, the Kd [11] was no less than 5 µM and the Activity [12] was 65%. The Kd [13] was no less than 5 µM, the Activity [14] was 97% and the Activity (SW-620 [15]) was “Dose-dependent effect”. For the same compound, the Activity [16] was 87%, the Kd [17] was no less than 5 µM and the Activity (HT-29 [18]) was 13.7%. It also gave an Activity [19] of 91%, an Activity [20] of 74% and a Kd [21] of no less than 5 µM. The Kd [22] was no less than 5 µM, the Kd [23] was no less than 5 µM and the Kd [24] was no less than 5 µM. For the same compound, the Activity (SW-620 [25]) was 3.5%, the Activity [26] was 83% and the Activity (HT-29 [27]) was “Dose-dependent effect”. It also gave a Kd [28] of no less than 5 µM.
